The source made the active and inactive calls. No cut-off for these calls is given here. Where a SMILES comes first, the peptide text is derived from it. Bridges are numbered along the chain shown (N, C = ends). Roman numbers before positions name the chains, in order. [ ]: non-standard residue; d: D form. The star is where a group is joined. 5TAMRA = CN(C)c1ccc2c(c1)Oc1cc(N(C)C)ccc1C21OC(=O)c2cc(C(=O)*)ccc21; Cha = N[C@@H](CC1CCCCC1)C(=O)O
How the values were obtained:
Mus musculus [1] = experiment: Protection against colistin-induced nephrotoxicity in C57BL/6 mouse model assessed as reduction in NGAL level at 1 mg/kg, ip administered once every other day measured after 7 days by IHC analysis; format: functional, organism-based; conditions: time 7.0 day
In short: (§1)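 Male C57BL/6 mice, 7 weeks: colistin 20 mg/kg sc daily for 7 days, peptide 1 mg/kg ip once every other day, n = 5 per group. Day-7 kidney sections, citrate antigen retrieval, immunohistochemistry with HRP polymer secondary and hematoxylin counterstain; PAS and Masson's trichrome for damage.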

Epithelial cell [2] = experiment: Reversal of H2O2-induced IL-1beta mRNA level in human tubular epithelial cells at 10 to 100 nM by qPCR analysis; format: functional, cell-based; conditions: dose 10-100 nM
Mus musculus [3] = experiment: Protection against […] C57BL/6 mouse model assessed as decrease in NGAL level at 1 mg/kg, ip administered thrice a week prior to induction of bilateral ischemia-reperfusion injury measured after 6 days by Western blot analysis; format: functional, organism-based; conditions: time 6.0 day
[4] = Drug localization in endosomes of human HeLa cells expressing endosome markers at 100 nM incubated for 3 hrs by GFP based analysis; format: ADME, subcellular; conditions: 0.1 µM
In short: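 HeLa cells expressing early-endosome GFP marker (16 h) given TAMRA-labelled peptide 100 nM for 3 h plus LysoTracker 50 nM; confocal imaging with Pearson correlation.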

HeLa [5] = experiment: Reversal of H2O2-induced mitochondrial damage in human HeLa cells assessed as formation of long cristae at 50 to 100 nM preincubated for 2 hrs followed by H2O2 addition for 2 hrs by TEM analysis; format: functional, cell-based; conditions: dose 50-100 nM, time 4.0 hrs
In short: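 HeLa cells were pretreated with 50 or 100 nM peptide for 2 h, then exposed to 0.5 mM H2O2 for 2 h. They were fixed in Karnovsky's fixative (pH 7.2), postfixed in osmium, embedded in Spurr's resin and stained with uranyl acetate/lead citrate for TEM. Cristae longer than 0.5 μm were counted from at least 50 mitochondrial images.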

Mus musculus [6] = experiment: Protection against colistin-induced nephrotoxicity in C57BL/6 mouse model assessed as reduction in blood BUN level at 1 mg/kg, ip administered once every other day measured upto 7 days; format: functional, organism-based; conditions: time <= 7.0 day
In short: (§2)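 Male C57BL/6 mice, 7 weeks: colistin 20 mg/kg sc daily for 7 days, peptide 1 mg/kg ip every other day, n = 5 per group. BUN by autoanalyzer and creatinine by modified Jaffe reaction after 7 days; mean ± SEM.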

Epithelial cell [7] = experiment: Inhibition of H2O2-induced apoptosis in human tubular epithelial cells at 10 to 100 nM by Annexin V-FITC/PI staining based flow cytometry; format: functional; conditions: dose 10-100 nM
In short: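 hTECs exposed to H2O2 0.5 mM; annexin V-FITC/propidium iodide staining 15 min at room temperature in the dark, apoptosis and necrosis percentages by flow cytometry.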

[8] = Drug localization in mitochondria of human tubular epithelial cells upto 100 nM by MitoTracker probe based assay; format: ADME; conditions: epithelial cell, 0.1 µM
Mus musculus [9] = experiment: Protection against colistin-induced nephrotoxicity in C57BL/6 mouse model assessed as reduction in blood creatinine level at 1 mg/kg, ip administered once every other day measured upto 7 days; format: functional, organism-based; conditions: time <= 7.0 day; in short: as §2
Mus musculus [10] = experiment: Protection against […] C57BL/6 mouse model assessed as increase in ATP6 mRNA level at 1 mg/kg, ip administered thrice a week prior to induction of bilateral ischemia-reperfusion injury measured after 6 days by qPCR analysis; format: functional, organism-based; conditions: time 6.0 day
Mus musculus [11] = experiment: Protection against […] C57BL/6 mouse model assessed as increase in IL-10 mRNA level at 1 mg/kg, ip administered thrice a week prior to induction of bilateral ischemia-reperfusion injury measured after 6 days by qPCR analysis; format: functional, organism-based; conditions: time 6.0 day
Mus musculus [12] = experiment: Protection against colistin-induced nephrotoxicity in C57BL/6 mouse model assessed as reduction in P-21 level at 1 mg/kg, ip administered once every other day measured after 7 days by IHC analysis; format: functional, organism-based; conditions: time 7.0 day; in short: as §1
Mus musculus [13] = experiment: Protection against […] C57BL/6 mouse model assessed as reduction in serum BUN level at 1 mg/kg, ip administered thrice a week prior to induction of bilateral ischemia-reperfusion injury measured after 6 days; format: functional, organism-based; conditions: time 6.0 day
Mus musculus [14] = experiment: Protection against colistin-induced nephrotoxicity in C57BL/6 mouse model assessed as reduction in renal fibrosis at 1 mg/kg, ip administered once every other day measured after 7 days by […] analysis; format: functional, organism-based; conditions: time 7.0 day
In short: (§3)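 Seven-week-old male C57BL/6 mice got colistin 20 mg/kg SC daily for 7 days plus peptide 1 mg/kg intraperitoneally every other day; groups of n = 5 (control, colistin, colistin + peptide). Kidneys were taken at day 7. Cytochrome C was detected by immunohistochemistry (citrate antigen retrieval, HRP-polymer detection, hematoxylin counterstain). Sections were also stained with PAS and Masson's trichrome to score histologic damage and fibrosis.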

Epithelial cell [15] = experiment: Induction of H2O2-reduced ATP production in human tubular epithelial cells at 10 to 20 nM incubated for 3 hrs followed by H2O2 measured after 1 hr by fluorescene based analysis; format: functional; conditions: dose 10-20 nM, time 4.0 hrs
Mus musculus [16] = experiment: Protection against colistin-induced nephrotoxicity in C57BL/6 mouse model assessed as reduction in tubular dilation at 1 mg/kg, ip administered once every other day measured after 7 days by […] analysis; format: functional, organism-based; conditions: time 7.0 day; in short: as §3
Mus musculus [17] = experiment: Protection against colistin-induced nephrotoxicity in C57BL/6 mouse model assessed as increase in SOD-1 level at 1 mg/kg, ip administered once every other day measured after 7 days by IHC analysis; format: functional, organism-based; conditions: time 7.0 day; in short: as §1
Epithelial cell [18] = experiment: Reversal of H2O2-induced p21 mRNA level in human tubular epithelial cells at 10 to 100 nM by qPCR analysis; format: functional, cell-based; conditions: dose 10-100 nM
Mus musculus [19] = experiment: Protection against colistin-induced nephrotoxicity in C57BL/6 mouse model assessed as appearance of cristae formation in mitochondria of kidney at 1 mg/kg, ip administered once every other day measured after 7 days by TEM analysis; format: functional, organism-based; conditions: time 7.0 day
In short: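 Male C57BL/6 mice, 7 weeks, given colistin 20 mg/kg sc daily for 7 days with peptide 1 mg/kg ip once every other day, n = 5 per group; kidney mitochondria examined by TEM.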

[20] = Drug uptake in human HeLa cells at 100 nM incubated for 3 hrs in presence of M-beta-CD by FACS analysis; format: ADME, cell-based; conditions: 0.1 µM
In short: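 HeLa cells pretreated 30 min with the endocytosis inhibitor (methyl-β-cyclodextrin for cholesterol depletion), then given 100 nM TAMRA-labelled peptide for 3 h and analysed by FACS.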

HeLa [21] = experiment: Induction of H2O2-reduced mitochondrial membrane potential in human HeLa cells incubated for 3 hrs followed by H2O2 addition for 1 hr by fluorescence based analysis; format: functional, cell-based; conditions: dose 10-30 nM, time 4.0 hrs
In short: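 HeLa cells given peptide 3 h then 1 mM H2O2 for 1 h; TMRE 600 nM for 15 min, washed, fluorescence read in HBSS at 37 °C (Ex/Em 525/575 nm).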

Mus musculus [22] = experiment: Protection against colistin-induced nephrotoxicity in C57BL/6 mouse model assessed as reduction in tubular casts at 1 mg/kg, ip administered once every other day measured after 7 days by […] analysis; format: functional, organism-based; conditions: time 7.0 day; in short: as §3
[23] = Drug localization in CCCP-damaged mitochondria of human HeLa cells at 100 nM incubated for 3 hrs by NAO probe based assay; format: ADME; conditions: 0.1 µM
In short: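 HeLa cells given TAMRA-labelled peptide 100 nM for 3 h and cardiolipin stained with NAO (100 nM, 1 h), with or without 20 μM CCCP for 30 min; LysoTracker 50 nM. Confocal images, Pearson r from five independent images (63×) per condition.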

CC(=O)N[C@@H](CC1CCCCC1)C(=O)N[C@H]1CSSC[C@@H](C(=O)N[C@@H](CCCNC(=N)N)C(N)=O)NC(=O)[C@H](CC2CCCCC2)NC(=O)[C@H](CCCNC(=N)N)NC(=O)[C@H](CCCNC(=N)N)NC(=O)[C@H](CC2CCCCC2)NC(=O)[C@H](CC(C)C)NC(=O)[C@H](CCCNC(=N)N)NC(=O)[C@@H](NC(=O)[C@H](CC2CCCCC2)NC(=O)c2ccc3c(c2)C(=O)OC32c3ccc(N(C)C)cc3Oc3cc(N(C)C)ccc32)CSSC[C@@H](C(=O)N[C@@H](CCCNC(=N)N)C(N)=O)NC(=O)[C@H](CC2CCCCC2)NC(=O)[C@H](CCCNC(=N)N)NC(=O)[C@H](CCCNC(=N)N)NC(=O)[C@H](CC2CCCCC2)NC(=O)[C@H](CC(C)C)NC(=O)[C@H](CCCNC(=N)N)NC1=O (I: Ac-[Cha]CRL[Cha]RR[Cha]CR-NH2 / II: 5TAMRA-[Cha]CRL[Cha]RR[Cha]CR-NH2; disulfide I:2-II:9, I:9-II:2)
Activity (Mus musculus [1]): Active | Activity (Epithelial cell [2]): Active | Activity (Mus musculus [3]): Active | Drug uptake [4]: Not Active | Activity (HeLa [5]): Active | Activity (Mus musculus [6]): Active | inhibition (Epithelial cell [7]): Active | Drug uptake [8]: Active | Activity (Mus musculus [9]): Active | Activity (Mus musculus [10]): Active | Activity (Mus musculus [11]): Active | Activity (Mus musculus [12]): Active | Activity (Mus musculus [13]): Active | Activity (Mus musculus [14]): Active | Activity (Epithelial cell [15]): Active | Activity (Mus musculus [16]): Active | Activity (Mus musculus [17]): Active | Activity (Epithelial cell [18]): Active | Activity (Mus musculus [19]): Active | Drug uptake [20]: Not Active | Activity (HeLa [21]): Dose-Dependent Effect | Activity (Mus musculus [22]): Active | Drug uptake [23]: Active
